# Experimental data: publication PMC6689428 (Biochimica et biophysica acta. Biomembranes, 2019)
# Legend:
# S. aureus USA300 [1] = experiment: Membrane permeation, propidium iodide; type: cell-based, Staphylococcus aureus; conditions: S. aureus USA300, peptides at 3.12 μM, 10 mM PBS, 37°C, read for 2 h
# Procedure, shortened: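 Cells were suspended in 10 mM PBS at final OD600 ~0.1 with propidium iodide and serially diluted 10× peptide. They were held at 37°C shaking at 100 rpm. Fluorescence (ex 584/em 620 nm) was read every 5 min for 2 h. Plots used averages of duplicate experiments.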
# S. aureus USA300 [2] = experiment: Membrane depolarization, DiBAC4; type: cell-based, Staphylococcus aureus; conditions: S. aureus USA300, treated at 12.5 μM, DiBAC4(3) fluorescence; Triton X-100 (0.1%) positive control
# [3] = test system: S. aureus USA300 biofilms; experiment: Disruption of 24 h established biofilms, XTT; type: cell-based, Staphylococcus aureus; conditions: 24 h preformed S. aureus USA300 biofilms, 24 h treatment in TSB
# Procedure, shortened: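 Exponential-phase TSB culture at 10^5 CFU/mL grew 24 h at 37°C to form biofilms. Plankton was removed with a PBS wash. Biofilms took 10× peptide diluted in fresh TSB for 24 h at 37°C, were washed, then got XTT in TSB for 2 h at 37°C. A450 was blanked on media plus XTT. Growth was expressed as % of untreated biofilm wells.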
# E. coli ML-35p = experiment: Outer and inner membrane permeabilization; type: cell-based, Escherichia coli; conditions: peptides at 6.25 μM, absorbance for 40 min
# Procedure, shortened: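 Cells came from a single colony grown overnight in TSB at 37°C and were washed three times in PBS. They were diluted to ~10^6 CFU/mL in PBS containing 0.3 mg/mL TSB. Peptide was 0 to 12.5 μM, with 30 μM nitrocefin or 2.5 mM ONPG per well. Absorbance at 490 and 420 nm was followed for 40 min at 37°C.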
# S. aureus USA300 [4] = conditions: ref [10]; cited from earlier work
# E. coli = conditions: ref [50], [10]; cited from earlier work
# [5] = test system: E. coli ATCC 25922 biofilms; experiment: Disruption of 24 h established biofilms, XTT; type: cell-based, Escherichia coli; conditions: 24 h preformed E. coli ATCC 25922 biofilms
molecule,measurement,setting,value
NC[C@H]1O[C@H](O[C@H]2[C@H](O)[C@@H](O[C@H]3O[C@H](CO)[C@@H](O)[C@H](N)[C@H]3O)[C@H](N)C[C@@H]2N)[C@H](N)C[C@@H]1O [tobramycin],Membrane permeation (propidium iodide fluorescence),S. aureus USA300 [1],unable to damage bacterial membranes
CCCCCCCCCC(=O)N[C@@H](Cc1c[nH]c2ccccc12)C(=O)N[C@H](CC(N)=O)C(=O)N[C@@H](CC(=O)O)C(=O)N[C@@H]1C(=O)NCC(=O)N[C@@H](CCCN)C(=O)N[C@@H](CC(=O)O)C(=O)N[C@H](C)C(=O)N[C@@H](CC(=O)O)C(=O)NCC(=O)N[C@H](CO)C(=O)N[C@@H]([C@H](C)CC(=O)O)C(=O)N[C@@H](CC(=O)c2ccccc2N)C(=O)O[C@@H]1C [daptomycin],Membrane depolarization,S. aureus USA300 [2],very weak
same,Concentration that essentially eliminated biofilms,[3],6.25 µM
CN[C@H](CC(C)C)C(=O)N[C@H]1C(=O)N[C@@H](CC(N)=O)C(=O)N[C@H]2C(=O)N[C@H]3C(=O)N[C@H](C(=O)N[C@H](C(=O)O)c4cc(O)cc(O)c4-c4cc3ccc4O)[C@H](O)c3ccc(c(Cl)c3)Oc3cc2cc(c3O[C@@H]2O[C@H](CO)[C@@H](O)[C@H](O)[C@H]2O[C@H]2C[C@](C)(N)[C@H](O)[C@H](C)O2)Oc2ccc(cc2Cl)[C@H]1O [vancomycin],"Outer membrane permeation (β-lactamase, nitrocefin)",E. coli ML-35p,unable to
GFKRlVQRlKDFlRKLV-amide [GF-17d3],Activity against S. aureus USA300,S. aureus USA300 [4],not active
same,Activity against E. coli in the presence of chymotrypsin,E. coli,active
CO[C@H]1/C=C/O[C@@]2(C)Oc3c(C)c(O)c4c(O)c(cc(O)c4c3C2=O)NC(=O)/C(C)=C\C=C\[C@H](C)[C@H](O)[C@@H](C)[C@@H](O)[C@@H](C)[C@H](OC(C)=O)[C@@H]1C [rifamycin],Antibiofilm effect,[5],ineffective
